Data reported in ChEMBL document CHEMBL4480402, “3,3'-Disubstituted 5,5'-Bi(1,2,4-triazine) Derivatives with Potent in Vitro and in Vivo Antimalarial Activity” (J Med Chem, 2019).
≈ marks a conversion by molar mass, not a printed value.

Key:
[1] = Kinetic solubility of the compound in HCL buffer at pH 2 after 30 mins by nephelometry; assay type: physicochemical; conditions: read-out: Kinetic_solubility
Summary of the method: (§1)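 Kinetic aqueous solubility determined by nephelometry.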

[2] = Kinetic solubility of the compound in phosphate buffer at pH 6.5 after 30 mins by nephelometry; assay type: physicochemical; conditions: read-out: Kinetic_solubility; summary of the method: as §1
[3] = Plasma concentration in Swiss mouse at […], iv via bolus administration measured up to 30 mins; assay type: ADME, organism-based
[4] = Apparent permeability across apical to basolateral side in human Caco2 cells; assay type: ADME, cell-based; conditions: Caco-2
[5] = Plasma concentration in Swiss mouse at 30 mg/kg, po via gavage administration measured at 60 to 120 mins; assay type: ADME, organism-based; conditions: in vivo
Summary of the method: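 Non-fasted male Swiss outbred mice (24–33 g) with free access to food and water, two mice per dose. Dosed by bolus tail-vein IV injection or oral gavage. Blood taken up to 24 h by submandibular bleed or terminal cardiac puncture into tubes with heparin and a stabilization cocktail, at most two samples per mouse. Plasma stored at -20 °C until analysis.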

[6] = Plasma concentration in Swiss mouse at […], po via gavage administration measured up to 30 mins; assay type: ADME, organism-based; conditions: in vivo, 0.5 h
[7] = Apparent permeability across basolateral to apical side in human Caco2 cells assessed as mass balance; assay type: ADME, cell-based; conditions: Caco-2, read-out: permeability
[8] = Apparent permeability across apical to basolateral side in human Caco2 cells assessed as mass balance; assay type: ADME, cell-based; conditions: Caco-2, read-out: permeability

Row | SMILES | solubility kinetic at 0.5 h [1] [µg/mL] | solubility kinetic at 0.5 h [2] [µg/mL] | other results
1 | CSc1nncc(-c2cnnc(SC)n2)n1 | 6.3 to 12.5 (≈ 25 to 49.5 µM) | 3.1 to 6.3 (≈ 12.3 to 25 µM) | 
2 | CSc1nncc(-c2cnnc(OCCN(C)C)n2)n1 | 25 to 50 (≈ 85.2 to 170 µM) | 50 to 100 (≈ 170 to 341 µM) | 
3 | COc1nncc(-c2cnnc(OC)n2)n1 | > 100 | 50 to 100 (≈ 227 to 454 µM) | 
4 | CSc1nncc(-c2cnnc(SC3CCCC3)n2)n1 | 6.3 to 12.5 (≈ 20.6 to 40.8 µM) | 6.3 to 12.5 (≈ 20.6 to 40.8 µM) | 
5 | CC(C)CSc1nncc(-c2cnnc(SCC(C)C)n2)n1 | 1.6 to 3.1 (≈ 4.75 to 9.21 µM) | 1.6 to 3.1 (≈ 4.75 to 9.21 µM) | 

Second part, led by results:

Row | solubility kinetic at 0.5 h [1] [µg/mL] | solubility kinetic at 0.5 h [2] [µg/mL] | SMILES | other results
6 | 3.1 to 6.3 (≈ 10.1 to 20.4 µM) | 3.1 to 6.3 (≈ 10.1 to 20.4 µM) | CCCSc1nncc(-c2cnnc(SCCC)n2)n1 | 
7 | 6.3 to 12.5 (≈ 20.4 to 40.4 µM) | 6.3 to 12.5 (≈ 20.4 to 40.4 µM) | CSc1nncc(-c2cnnc(SCCN(C)C)n2)n1 | concentration at 0.5 h [3]: > 20 nM; Papp A→B [4]: 49 ×10⁻⁶ cm/s; Drug uptake [5]: Active; Drug uptake [6]: Not Active; recovery [7]: 90%; recovery [8]: 85%
8 | < 1.6 | < 1.6 | CCCCSc1nncc(-c2cnnc(SCCCC)n2)n1 | 
9 | 12.5 to 25 (≈ 36.7 to 73.4 µM) | 12.5 to 25 (≈ 36.7 to 73.4 µM) | COCCSc1nncc(-c2cnnc(SCCOC)n2)n1 | 
10 | 25 to 50 (≈ 73.4 to 147 µM) | 60 to 100 (≈ 176 to 294 µM) | OCCCSc1nncc(-c2cnnc(SCCCO)n2)n1 | 
11 | 50 to 100 (≈ 169 to 337 µM) | 50 to 100 (≈ 169 to 337 µM) | CSc1nncc(-c2cnnc(SCCCO)n2)n1 | 
